Measurements from ChEMBL document CHEMBL1129491, “Synthesis of non-nucleoside analogs of toyocamycin, sangivamycin, and ++thiosangivamycin: influence of various 7-substituents on antiviral activity” (J Med Chem, 1996).

Experiments:
HFF = assay: Cytotoxicity against HFF cells, estimated by visual scoring of cells not affected by virus infection in the plaque reduction assay; assay type: functional, cell-based; settings: Homo sapiens
Method in brief: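 Uninfected areas of HFF monolayers in the HCMV plaque-reduction assay examined at 35-fold magnification. Drug-induced cytopathology scored 0–4 on the day plaques were stained and counted.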

Human alphaherpesvirus 1 = assay: Antiviral activity against HSV-1 replication was evaluated by ELISA; assay type: functional, organism-based
Method in brief: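 HSV-1 strain S-148 ELISA following Prichard and Shipman. Drug concentrations applied to infected cultures; percent inhibition regressed linearly against log concentration and IC50 read from the regression line. Acyclovir as positive control. Most assays averaged over two or more experiments, but HSV-1 ELISAs were run once.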

Human betaherpesvirus 5 [1] = assay: Antiviral activity against Human Cytomegalovirus (HCMV) replication in a plaque reduction assay; assay type: functional, organism-based
Method in brief: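 Towne strain HCMV (plaque-purified P0) on HFF monolayers in MEM(E) with 10% FBS. Inoculum ca. 100 PFU per 0.2 mL; compounds dissolved in the overlay medium; plaques counted after staining. IC50 from linear regression of percent inhibition against log concentration. Ganciclovir as positive control; two or more experiments averaged.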

KB [2] = assay: Cytotoxic activity tested against exponentially growing KB cells, determined by staining method; assay type: functional, cell-based; settings: Homo sapiens
Method in brief: (§1)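 KB cells (human oral epidermoid carcinoma) kept in MEM(H) with 10% calf serum and tested while exponentially growing. Toxicity measured by a previously described staining method. IC50 from linear regression of percent inhibition against log drug concentration; two or more experiments averaged.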

L1210 [3] = assay: In vitro cytotoxicity against growth rate of L1210 cell at 100 micro M was evaluated.; assay type: functional, Mus musculus
Method in brief: (§2)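 L1210 murine leukemia cells in Fischer's medium with 10% heat-inactivated horse serum (56 °C, 30 min), exposed to 100 μM compound. Cells counted at 0, 24, 48, 72 and 96 h. Growth rate taken as the slope of semilog cell number versus time, expressed as percent of untreated control.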

Human betaherpesvirus 5 [4] = assay: Antiviral activity in Human Cytomegalovirus Viral infection was evaluated by ELISA method; assay type: functional, organism-based
Method in brief: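 MRC-5 cells held overnight at 37 °C, then infected with Towne HCMV at moi 0.002 PFU/cell. After 1 h adsorption, up to 10 drug concentrations added in triplicate. Fixed with 95% EtOH after 6.5 days. Blocked, then mouse anti-HCMV monoclonal (1:400, 1 h) and peroxidase anti-mouse (1:1000, 2 h). Read at 450/570 nm, background subtracted; IC50 by log-linear regression.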

L1210 [5] = assay: In vitro cytotoxicity against growth rate of L1210 cell at 100 uM was evaluated.; assay type: functional, Mus musculus; method in brief: as §2
KB [6] = assay: Cytotoxic activity against exponentially growing KB cells was determined by a staining method; assay type: functional, cell-based; settings: Homo sapiens; method in brief: as §1
L1210 [7] = assay: Inhibitory concentration required to decrease the growth rate of L1210 cells to one-half of the control rate.; assay type: functional, cell-based; settings: Mus musculus
Method in brief: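 L1210 cells in Fischer's medium with 10% heat-inactivated horse serum, counted at 0, 24, 48, 72 and 96 h across selected compound concentrations. Growth rate is the semilog slope as percent of control. IC50 is the concentration that halves the growth rate; '>' values give the highest concentration tested.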

L1210 [8] = assay: Percent control against growth rate of L1210 cell at 100 micro M was evaluated.; assay type: functional, Mus musculus; method in brief: as §2

Structure (SMILES) | IC50 (HFF) [µM] | IC50 (Human alphaherpesvirus 1) [µM] | IC50 (Human betaherpesvirus 5 [1]) [µM] | IC50 (KB [2]) [µM] | Control (L1210 [3]) [%] | IC50 (Human betaherpesvirus 5 [4]) [µM] | Control (L1210 [5]) [%] | IC50 (KB [6]) [µM] | IC50 (L1210 [7]) [µM] | Control (L1210 [8]) [%]
COCCOCn1cc(C#N)c2c(N)ncnc21 | > 100 | > 100 | 90 | > 100 | 88 |  |  |  |  | 
CCOCn1cc(C(=N)S)c2c(N)ncnc21 | 66 | 40 | 2.7 | 68 | 111 | 7 |  |  |  | 
COCCOCn1cc(C(N)=S)c2c(N)ncnc21 | > 100 | 85 | 1 | 183 | 88 | 1.9 |  |  |  | 
N#Cc1cn(COCc2ccccc2)c2ncnc(N)c12 | > 100 | > 100 | > 100 | > 100 | 83 |  |  |  |  | 
Cc1ccc(Cn2cc(C#N)c3c(N)ncnc32)cc1 | > 100 | > 100 | > 100 | > 100 |  |  | 64 |  |  | 
Cc1cccc(Cn2cc(C#N)c3c(N)ncnc32)c1 | > 100 | > 100 | > 100 |  |  |  |  | > 100 |  | 
Cc1ccc(Cn2cc(C(N)=O)c3c(N)ncnc32)cc1 | > 100 | > 100 | > 100 | > 100 |  |  | 2 |  | 20 | 
CC(C)(C)c1ccc(Cn2cc(C(N)=O)c3c(N)ncnc32)cc1 | 100 | 50 | 28 | 0.9 |  |  |  |  |  | 
COc1ccc(Cn2cc(C(=N)S)c3c(N)ncnc32)cc1 | 66 | 4 | 0.5 | 28 |  | 0.5 |  |  |  | 
NC(=O)c1cn(COCc2ccccc2)c2ncnc(N)c12 | > 100 | > 100 | > 100 | > 100 | 0 |  |  |  | 70 | 
COc1ccc(Cn2cc(C#N)c3c(N)ncnc32)cc1 | > 100 | > 100 | > 100 | > 100 |  |  |  |  |  | 
Cc1ccccc1Cn1cc(C#N)c2c(N)ncnc21 | > 100 | > 100 | 3.4 | > 100 |  | 32 |  |  |  | 
CC(C)(C)c1ccc(Cn2cc(C#N)c3c(N)ncnc32)cc1 | > 32 | > 100 | 32 | 3 |  |  |  |  |  | 
NC(=O)c1cn(Cc2ccccc2)c2ncnc(N)c12 | > 32 | 33 | > 100 | 75 |  |  | 0 |  | 16 | 
NC(=S)c1cn([C@@H]2O[C@H](CO)[C@@H](O)[C@H]2O)c2ncnc(N)c12 | 0.2 |  | 0.2 |  |  |  |  |  |  | 
NC(=S)c1c[nH]c2ncnc(N)c12 | > 32 | 35 | 1.6 | 25 |  |  |  |  |  | 
Cc1cccc(Cn2cc(C(=N)S)c3c(N)ncnc32)c1 | 66 | 15 | 0.25 | 30 |  |  |  |  |  | 
COc1ccc(Cn2cc(C(N)=O)c3c(N)ncnc32)cc1 | > 32 | 35 | 13 | 47 |  |  |  |  |  | 
CC(C)(C)c1ccc(Cn2cc(C(=N)S)c3c(N)ncnc32)cc1 | > 100 | 15 | 1.5 | 7 |  |  |  |  |  | 
NC(=S)c1cn(Cc2ccccc2)c2ncnc(N)c12 | > 32 | 7.4 | 0.36 | 32 |  | 0.33 | 0 |  | 70 | 
Cc1ccc(Cn2cc(C(=N)S)c3c(N)ncnc32)cc1 | 100 | 3.5 | 0.1 | 65 |  | 0.15 | 92 |  | > 10 | 
C=CCn1cc(C(N)=O)c2c(N)ncnc21 |  | > 100 | > 100 | 100 |  |  | 66 |  |  | 

Structure (SMILES) | IC50 (HFF) [µM] | IC50 (Human alphaherpesvirus 1) [µM] | IC50 (Human betaherpesvirus 5 [1]) [µM] | IC50 (KB [2]) [µM] | Control (L1210 [3]) [%] | IC50 (Human betaherpesvirus 5 [4]) [µM] | Control (L1210 [5]) [%] | IC50 (KB [6]) [µM] | IC50 (L1210 [7]) [µM] | Control (L1210 [8]) [%]
Cn1cc(C(N)=O)c2c(N)ncnc21 |  | > 100 | > 100 | > 100 |  |  | 89 |  |  | 
CCCn1cc(C(=N)S)c2c(N)ncnc21 | 25 | 12 | 1.2 | 17 |  |  | 79 |  |  | 
Cn1cc(C#N)c2c(N)ncnc21 |  | > 100 | > 100 | > 100 |  | > 100 | 87 |  |  | 
NC(=S)c1cn(COC(CO)CO)c2ncnc(N)c12 | > 100 | > 100 | 6.2 | > 100 |  |  |  |  |  | 
NC(=S)c1cn(COCCO)c2ncnc(N)c12 | > 100 | 21 | 8.8 | 115 |  |  |  |  |  | 
N#Cc1cn(Cc2ccccc2)c2ncnc(N)c12 | > 100 | 90 | > 100 | > 100 |  |  | 60 |  |  | 
CCOCn1cc(C(N)=O)c2c(N)ncnc21 | > 100 | > 100 | > 100 | > 100 |  |  |  |  |  | 91
COCCOCn1cc(C(N)=O)c2c(N)ncnc21 | > 100 | > 100 | > 100 | > 100 | 92 |  |  |  |  | 
Cc1cccc(Cn2cc(C(N)=O)c3c(N)ncnc32)c1 | > 100 | > 100 | > 100 | > 100 |  |  |  |  |  | 
NC(=S)c1cn(COCc2ccccc2)c2ncnc(N)c12 | > 100 | 10 | 2.6 | > 100 | 52 | 1.8 |  |  | 100 | 
Cc1ccccc1Cn1cc(C(N)=O)c2c(N)ncnc21 | > 100 | > 100 | 15 | > 100 |  |  |  |  |  | 
CCOCn1cc(C#N)c2c(N)ncnc21 | > 100 | > 100 | > 100 | > 100 | 76 |  |  |  |  | 
Cc1ccccc1Cn1cc(C(=N)S)c2c(N)ncnc21 | 66 | 0.9 | 0.1 | > 17 |  |  |  |  |  | 
CCCn1cc(C(N)=O)c2c(N)ncnc21 |  | > 100 | > 100 | 100 |  | > 100 | 0 |  | 73 | 
C=CCn1cc(C(N)=S)c2c(N)ncnc21 |  | 4.5 | 2.1 | 19 |  |  | 0 |  | 38 | 
CCCn1cc(C#N)c2c(N)ncnc21 | > 100 | > 100 | 36 | > 100 |  |  | 74 |  |  | 
Cn1cc(C(=N)S)c2c(N)ncnc21 |  | 2.8 | 1.2 | 15 |  |  | 0 |  | 38 | 
C=CCn1cc(C#N)c2c(N)ncnc21 |  | > 100 | > 100 | > 100 |  |  | 75 |  |  | 
NC(=O)c1cn([C@@H]2O[C@H](CO)[C@@H](O)[C@H]2O)c2ncnc(N)c12 [SANGIVAMYCIN] | < 0.01 |  |  | 0.08 |  |  |  |  |  | 
N#Cc1c[nH]c2ncnc(N)c12 [TOYOCAMYCIN AGLYCONE] | 10 | > 100 | 3.9 | 18 |  |  |  |  |  | 
N#Cc1cn([C@@H]2O[C@H](CO)[C@@H](O)[C@H]2O)c2ncnc(N)c12 [TOYOCAMYCIN] | < 0.01 |  |  | 0.03 |  |  |  |  |  | 
